According to paper PMC8939876 (RSC Advances, 2019):

Assays:
Type in all cases: cell-based
[1] = tested on: Plasmodium falciparum 7G8 (MDR strain with New World genetic background); details: 7G8, read-out: In vitro activity (IC50 nM) 7G8
[2] = tested on: Plasmodium falciparum Dd2 (MDR strain with Old World genetic background); details: DD2, read-out: In vitro activity (IC50 nM) Dd2
[3] = tested on: Plasmodium falciparum D6 (CQ-sensitive); details: D6, read-out: In vitro activity (IC50 nM) D6
[4] = tested on: HepG2 cells; experiment: HepG2 cytotoxicity assay; details: Homo sapiens, HepG2, read-out: Cytotoxicity (nM) vs. HepG2
Procedure, shortened: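 HepG2 cells kept in RPMI-1640 with 10% FBS (37 °C, 5% CO2) were seeded at 2 × 10^4/well and left to attach overnight. Test compound (10 mM DMSO stock) was serially diluted in medium and applied for 24–36 h. Cells then had fresh medium for 24 h more, then resazurin (final 10 μM) for 3 h. Fluorescence read at ex 560/em 590 nm. IC50 from nonlinear logistic regression.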

[5] = tested on: panel of Plasmodium falciparum malaria parasites; details: for antimalarial activity against all tested strains (in words): D6, Dd2, 7G8 strains; for therapeutic index (the ratio of cytotoxicity to antimalarial therapeutic efficacy): HepG2 cytotoxicity vs antimalarial IC50

Compound `COc1ccc2c(=O)c3cc(OC(F)(F)F)ccc3[nH]c2c1` [2d, 6-Methoxy-2-(trifluoromethoxy)acridin-9(10H)-one] has an IC50 [1] of 1.51 nM, an IC50 [2] of 1.1 nM and an IC50 [3] of 0.103 nM. For the same compound, the CC50 [4] was > 200000 nM, the “antimalarial activity against all tested strains (in words)” value (shortened to “antimalarial activity”) [5] was “excellent activity” and the “therapeutic index (the ratio of cytotoxicity to antimalarial therapeutic efficacy)” value [5] was “high”.
`COc1ccc2c(=O)c3cc(Oc4ccc(Cl)cc4)ccc3[nH]c2c1` [2e, 2-(4-Chlorophenoxy)-6-methoxyacridin-9(10H)-one] was tested, and the IC50 [1] was 13.5 nM, the IC50 [2] was 11.7 nM and the IC50 [3] was 8.84 nM. The CC50 [4] was > 200000 nM, the “antimalarial activity” value [5] was “excellent activity” and the “therapeutic index (the ratio of cytotoxicity to antimalarial therapeutic efficacy)” value [5] was “high”.
In the case of `COc1ccc2c(=O)c3cccc(OC(F)(F)F)c3[nH]c2c1` [2f, 3-Methoxy-5-(trifluoromethoxy)acridin-9(10H)-one], the IC50 [1] is reported as 1140 nM, the IC50 [2] is reported as 753 nM and the IC50 [3] is reported as 782 nM. The CC50 [4] was > 200000 nM.
`COc1ccc2c(=O)c3cc(S(=O)(=O)C(F)(F)F)ccc3[nH]c2c1` [2g, 6-Methoxy-2-((trifluoromethyl)sulfonyl)acridin-9(10H)-one] gave an IC50 [1] of 22.2 nM, an IC50 [2] of 11.6 nM and an IC50 [3] of 11.6 nM. The CC50 [4] was > 200000 nM, the “antimalarial activity” value [5] was “excellent activity” and the “therapeutic index (the ratio of cytotoxicity to antimalarial therapeutic efficacy)” value [5] was “high”.
For `COc1ccc2c(=O)c3cc(C#N)ccc3[nH]c2c1` [2i, 6-Methoxy-9-oxo-9,10-dihydroacridine-2-carbonitrile], the IC50 [1] was 228 nM, the IC50 [2] was 177 nM and the IC50 [3] was 100 nM. The CC50 [4] was > 200000 nM.
For `COc1ccc2c(=O)c3cc([N+](=O)[O-])ccc3[nH]c2c1` [2j, 6-Methoxy-2-nitroacridin-9(10H)-one], the IC50 [1] was 35 nM, the IC50 [2] was 98.1 nM and the IC50 [3] was 84.1 nM. For the same compound, the CC50 [4] was > 200000 nM.
Compound `CCN(CC)CCn1c2ccc([N+](=O)[O-])cc2c(=O)c2ccc(OC)cc21` [2l, 10-(2-(Diethylamino)ethyl)-6-methoxy-2-nitroacridin-9(10H)-one] has an IC50 [1] of 462 nM, an IC50 [2] of 684 nM and an IC50 [3] of 405 nM. It also gave a CC50 [4] of 12300 nM.
Compound `COc1ccc2c(=O)c3c(F)c(F)c(F)c(F)c3[nH]c2c1` [2n, 1,2,3,4-Tetrafluoro-6-methoxyacridin-9(10H)-one] has an IC50 [1] of 41.8 nM, an IC50 [2] of 325 nM and an IC50 [3] of 257 nM. For the same compound, the CC50 [4] was > 200000 nM.
Compound `COc1ccc2[nH]c3ccc(OC(F)(F)F)cc3c(=O)c2c1` [2o, 2-Methoxy-7-(trifluoromethoxy)acridin-9(10H)-one] has an IC50 [1] of 437 nM, an IC50 [2] of 425 nM and an IC50 [3] of 632 nM. For the same compound, the CC50 [4] was > 200000 nM.
`COc1ccc2[nH]c3ccc(Oc4ccc(Cl)cc4)cc3c(=O)c2c1` [2p, 2-(4-Chlorophenoxy)-7-methoxyacridin-9(10H)-one] gave an IC50 [1] of 911 nM, an IC50 [2] of 513 nM and an IC50 [3] of 573 nM. The CC50 [4] was > 200000 nM.
In the case of `COc1ccc2[nH]c3c(OC(F)(F)F)cccc3c(=O)c2c1` [2q, 2-Methoxy-5-(trifluoromethoxy)acridin-9(10H)-one], the IC50 [1] is reported as > 2500 nM, the IC50 [2] is reported as 1680 nM and the IC50 [3] is reported as 1490 nM. For the same compound, the CC50 [4] was > 200000 nM.
For `COc1ccc2[nH]c3ccc(C#N)cc3c(=O)c2c1` [2r, 7-Methoxy-9-oxo-9,10-dihydroacridine-2-carbonitrile], the IC50 [1] was > 2500 nM, the IC50 [2] was 932 nM and the IC50 [3] was 983 nM. For the same compound, the CC50 [4] was > 200000 nM.
For `COc1ccc2[nH]c3cc(F)cc(F)c3c(=O)c2c1` [2s, 1,3-Difluoro-7-methoxyacridin-9(10H)-one], the IC50 [1] was 0.2 nM, the IC50 [2] was 0.29 nM and the IC50 [3] was 0.05 nM. For the same compound, the CC50 [4] was > 200000 nM, the “antimalarial activity” value [5] was “excellent activity” and the “therapeutic index (the ratio of cytotoxicity to antimalarial therapeutic efficacy)” value [5] was “high”.
For `COc1ccc2[nH]c3c(F)c(F)c(F)c(F)c3c(=O)c2c1` [2t, 1,2,3,4-Tetrafluoro-7-methoxyacridin-9(10H)-one], the IC50 [1] was 393 nM, the IC50 [2] was 1950 nM and the IC50 [3] was > 2500 nM. For the same compound, the CC50 [4] was > 200000 nM.
With `O=c1c2cc(OCCCl)ccc2[nH]c2cc(F)cc(F)c12` [2u, 7-(2-Chloroethoxy)-1,3-difluoroacridin-9(10H)-one] the IC50 [1] was 1.22 nM, the IC50 [2] was 0.91 nM and the IC50 [3] was 11.6 nM. For the same compound, the CC50 [4] was > 200000 nM, the “antimalarial activity” value [5] was “excellent activity” and the “therapeutic index (the ratio of cytotoxicity to antimalarial therapeutic efficacy)” value [5] was “high”.
`COc1cccc2c(=O)c3cc(OC(F)(F)F)ccc3[nH]c12` [2v, 5-Methoxy-2-(trifluoromethoxy)acridin-9(10H)-one] was tested, and the IC50 [1] was 46.3 nM, the IC50 [2] was 15.5 nM and the IC50 [3] was 27.7 nM. The CC50 [4] was 139000 nM, the “antimalarial activity” value [5] was “excellent activity” and the “therapeutic index (the ratio of cytotoxicity to antimalarial therapeutic efficacy)” value [5] was “high”.
`Cc1ccc2[nH]c3ccc(OC(F)(F)F)cc3c(=O)c2c1` [2w, 2-Methyl-7-(trifluoromethoxy)acridin-9(10H)-one] gave an IC50 [1] of 109 nM, an IC50 [2] of 49.2 nM and an IC50 [3] of 63.1 nM. The CC50 [4] was > 200000 nM.
With `O=c1c2cc(OC(F)(F)F)ccc2[nH]c2cc3ccccc3cc12` [2x, 2-(Trifluoromethoxy)benzo[b]acridin-12(5H)-one] the IC50 [1] was 16.5 nM, the IC50 [2] was 0.563 nM and the IC50 [3] was 7.03 nM. For the same compound, the CC50 [4] was > 200000 nM, the “antimalarial activity” value [5] was “excellent activity” and the “therapeutic index (the ratio of cytotoxicity to antimalarial therapeutic efficacy)” value [5] was “high”.
In the case of `O=C1C(O)=C([C@H]2CC[C@H](c3ccc(Cl)cc3)CC2)C(=O)c2ccccc21` [ATV, atovaquone, reference compound], the IC50 [2] is reported as 0.1 nM and the IC50 [3] is reported as 0.1 nM.
Compound `CCN(CC)CCCC(C)Nc1ccnc2cc(Cl)ccc12` (centres unmarked) [CQ, chloroquine, reference compound] has an IC50 [1] of 172 nM.
